From ChEMBL document CHEMBL1148903, “New decalin derivatives, eujavanoic acids A and B, from Eupenicillium javanicum” (2004)
The source made the active and inactive calls. The rule behind the calls is not given here.

Key:
[1] = test system: Aspergillus fumigatus; test: Antifungal activity against Aspergillus fumigatus at 10 mg/disk after 48 hrs; format: functional
In short: (§1)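 Paper disk diffusion assay against Aspergillus fumigatus on potato dextrose agar. Compound was applied per disk, and activity was recorded after 48 h incubation. Other assay conditions follow an earlier published method.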

[2] = test system: Aspergillus fumigatus; test: Antifungal activity against Aspergillus fumigatus at 5 mg/disk after 48 hrs; format: functional; in short: as §1
[3] = test system: Aspergillus fumigatus; test: Antifungal activity against Aspergillus fumigatus at 1 mg/disk after 48 hrs; format: functional; in short: as §1
[4] = test system: Aspergillus fumigatus; test: Antifungal activity against Aspergillus fumigatus at 0.5 mg/disk after 48 hrs; format: functional; in short: as §1
[5] = test system: Aspergillus fumigatus; test: Antifungal activity against Aspergillus fumigatus up to 100 ug/disk after 48 hrs; format: functional, organism-based; in short: as §1

For `CCOC(=O)C[C@H](O)C[C@H](O)CC[C@@H]1[C@@H]2C(=CCC[C@@H]2OC(=O)[C@@H](C)CC)C=C[C@@H]1C`, the Activity [1] was “inactive”, the Activity [2] was “inactive” and the Activity [3] was “inactive”. The Activity [4] was “inactive”.
`CC[C@H](C)C(=O)O[C@H]1CCC[C@@H]2C=C[C@H](C)[C@H](CC[C@@H](O)C[C@@H](O)CC(=O)[O-])[C@@H]12.[Na+]` was tested, and the “inhibition zone (IZ)” value [1] was 32 mm, the “inhibition zone (IZ)” value [2] was 21 mm and the “inhibition zone (IZ)” value [3] was 16 mm. The Activity [4] was “inactive”.
`CC[C@H](C)C(=O)O[C@H]1CCC[C@@H]2CC[C@H](C)[C@H](CC[C@@H](O)C[C@@H](O)CC(=O)[O-])[C@H]21.[Na+]` was tested, and the “inhibition zone (IZ)” value [1] was 22 mm, the “inhibition zone (IZ)” value [2] was 18 mm and the Activity [4] was “inactive”.
For `C[C@@H]1[C@H](CC[C@@H](O)C[C@@H](O)CC(=O)O)[C@H]2CCCCC2=C[C@H]1O`, the Activity [5] was “inactive”.
For `C[C@@H]1[C@H](O)[C@@H](C)/C=C/C=C/C=C/C=C/C=C/C=C/C=C/[C@H](O[C@@H]2O[C@H](C)[C@@H](O)[C@H](N)[C@@H]2O)C[C@@H]2O[C@](O)(C[C@@H](O)C[C@@H](O)[C@H](O)CC[C@@H](O)C[C@@H](O)CC(=O)O[C@H]1C)C[C@H](O)[C@H]2C(=O)O` [AMPHOTERICIN B], the “inhibition zone (IZ)” value [1] was 13 mm, the “inhibition zone (IZ)” value [2] was 14 mm and the “inhibition zone (IZ)” value [3] was 11 mm.
In the case of `C[C@H]1C(=O)C=C2CCCC[C@@H]2[C@H]1CC[C@@H](O)C[C@@H](O)CC(=O)O`, the Activity [5] is reported as “inactive”.
`C[C@H]1C=CC2=CCC[C@H](O)[C@@H]2[C@H]1CC[C@@H](O)C[C@@H](O)CC(=O)O` was tested, and the Activity [5] was “inactive”.
